GAA850 FXN act – activators of GAA850 frataxin (FXN) promoter | HEK293 lucGAA850 FXN promoter luciferase reporter, 24 h; percent of 10 µM SAHA response | activation, % at 6 µM | hit rate 0.56% among 360,000 | AID 540364;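 active means activation above the average of all compounds screened plus 3 SD, cutoff fixed separately per campaign, cut at about 7.5% in these data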
APJ agonist – activates the human apelin receptor APJ; hit rate 0.11% among 330,000; P35414; activation, % at 20 µM; CHO-K1 APJ PathHunter beta-arrestin, luminescence; 0% DMSO wells, 100% apelin;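 active means activation more than six SD over the plate average, tested at 20 µM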
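Material: engineered CHO-K1 APJ arrestin reporter cells; amount: 1000 CHO-K1 reporter cells seeded per well; incubation: compound stimulation 90 min at 25 °C, detection 60 min; signal: luminescent beta-gal fragment complementation, chemiluminescent substrate; read-out basis: APJ agonist activity; controls: DMSO-only wells as negative, 10 nM Apelin-13 as positive control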
CXCR6 inh – blocks human CXCR6 beta-arrestin recruitment; CHO-K1 PathHunter CXCR6 beta-arrestin, luminescence; inhibition, % at 20 µM; hit rate 0.36% among 360,000; in the data active means inhibition above about 34%, passing the limit was not always enough;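 further: antagonist mode with CXCL16 agonist at 10 nM final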
CCR6 antagonist – antagonists of human CCR6 receptor; P51684; CHO-K1 CCR6 PathHunter beta-arrestin, luminescence, CCL20-stimulated; inhibition, % at 20 µM; hit rate 0.49% among 340,000;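 active means compounds whose inhibition of the agonist-driven luminescence signal at 20 µM reaches about 50%, limit read from the data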;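 further: cells stimulated with CCL20 at 14 nM final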
Target sequence (P51684 whole entry, looked up): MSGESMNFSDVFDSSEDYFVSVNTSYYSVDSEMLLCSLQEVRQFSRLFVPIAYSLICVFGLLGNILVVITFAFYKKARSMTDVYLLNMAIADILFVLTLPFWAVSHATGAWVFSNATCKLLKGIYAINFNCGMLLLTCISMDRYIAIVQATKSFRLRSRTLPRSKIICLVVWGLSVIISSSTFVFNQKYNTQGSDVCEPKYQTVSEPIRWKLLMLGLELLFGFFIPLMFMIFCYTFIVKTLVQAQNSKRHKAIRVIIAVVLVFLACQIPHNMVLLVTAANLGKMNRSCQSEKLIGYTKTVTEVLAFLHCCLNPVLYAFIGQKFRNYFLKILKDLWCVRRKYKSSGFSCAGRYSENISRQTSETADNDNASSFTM
EBI2 block – antagonists of human EBI2 receptor; hit rate 0.81% among 360,000; EBI2 beta-arrestin recruitment, luminescence, 7a,25-OHC stimulated; inhibition, % at 5 µM; P32249; in the data active means inhibition above about 38%;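 further: enzyme fragment complementation signal reports receptor beta-arrestin coupling in cells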
APJ antag – blocks the human apelin receptor APJ; AID 2521; hit rate 0.32% among 330,000; P35414; inhibition, % at 20 µM; CHO-K1 APJ beta-arrestin complementation, luminescence;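 active means inhibition above about 40% at 20 µM, limit read from the data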;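 further: cells challenged with 10 nM apelin-13 agonist together with compound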
Of the large screens only hits and unclear results are named; the others gave an inactive call. Rows were chosen to be rich in hits. Some 2% of all compounds tested hit in one or more screens of this group.

Cc1nc([N+](=O)[O-])c(Br)n1Cc1ccc(Cl)c(Cl)c1	EBI2 block 50.2 (no result: APJ agonist, APJ antag)
CCCN1C(=O)/C(=C2/C=Cc3ccccc3N2CC)SC1=S	APJ antag 42.2
O=C(c1ccccc1)c1cc(Cl)ccc1N1C(=O)C=CC1=O	CXCR6 inh 61, CCR6 antagonist 106 (no result: APJ agonist, APJ antag)
COC(=O)c1sc(N)c(C(=O)OC)c1CSc1nc2sc3c(c2c(=O)n1C)CCC3	CXCR6 inh 52
O=C(N/N=C/c1ccccc1O)c1cccc(C(F)(F)F)c1	EBI2 block 59
Cc1nn(-c2ccccc2)c(Cl)c1CN(C(=O)CCl)c1cccc2ccccc12	EBI2 block 59.5
CN(C)c1nc(=NCc2ccco2)ss1	CXCR6 inh 100, CCR6 antagonist 104 (no result: APJ agonist, APJ antag)
O=C(COc1ccc(Cc2ccccc2)cc1)c1ccc(F)cc1	none
Cn1cc(Cl)c(C(=O)N/N=C/c2ccc3c4c(cccc24)CC3)n1	GAA850 FXN act 8.0
CCCCCOc1ccc(C(=O)Nc2ccc(N3CCOCC3)cc2N2CCOCC2)cc1	none
Cc1ccc(-c2nn(-c3ccccc3)cc2C(=O)Nc2cccc(S(=O)(=O)NC3=NCCC3)c2)cc1	none (no result: APJ agonist, CCR6 antagonist, APJ antag)
CC1=C(C(=O)OC2CCCC2)C(c2ccc(C)o2)C2=C(CC(c3cccs3)CC2=O)N1 (centres undefined)	CCR6 antagonist 58.4
C(=N\Nc1nc(-c2ccccc2)cs1)/c1ccco1	APJ agonist 10.3
O=C(CSc1nnc(-c2ccc(F)cc2)c2ccccc12)NCC1CCCO1 (centres undefined)	GAA850 FXN act 8.8
O=[N+]([O-])c1cc([N+](=O)[O-])c2nonc2c1Nc1ccc(O)cc1	CCR6 antagonist 51.5
COc1cc(/C=N/N=C(N)N)ccc1OCc1ccccc1Cl	APJ agonist 22.0
Cn1c(=O)c(=O)n(C)c2cc([N+](=O)[O-])c([N+](=O)[O-])cc21	none
O=[N+]([O-])c1cc(Cc2ccccc2)cc(C=Nc2ccc(N3CCOCC3)cc2)c1O	CXCR6 inh 43, CCR6 antagonist 55 (no result: APJ agonist, APJ antag)
N#CC1C(=O)NC(c2ccccc2)=CC1c1ccccc1 (centres undefined)	CCR6 antagonist 52 (no result: APJ agonist, APJ antag)
C=C(CC[C@@H](O)C(C)(C)O)[C@H]1CC[C@]2(C)[C@@H]1CCC1[C@@]3(C)CC[C@H](O)C(C)(C)C3CC[C@]12C (some centres undefined)	CCR6 antagonist 69
CCn1nc(C)c(CN2CCC(n3nccc3NC(=O)Cc3ccccc3)CC2)c1C	none
CC(=O)N1CCN(Cc2cc(=O)oc3cc(C)cc(C)c23)CC1	none (no result: GAA850 FXN act, APJ agonist, CCR6 antagonist, APJ antag)
O=[N+]([O-])c1ccc(O)c(N=Cc2sc3ccccc3c2O)c1	CCR6 antagonist 53.5 (no result: APJ agonist, APJ antag)
N#Cc1cccc(C(=O)C(=O)N2CCN(c3ccccc3)CC2)c1	none (no result: GAA850 FXN act, APJ agonist, CXCR6 inh, CCR6 antagonist, APJ antag)
COc1cc(/C=C/c2ccc3cccc(O)c3n2)ccc1O	CXCR6 inh 42.8, CCR6 antagonist 66.8
C[C@@H](NC(=O)[C@@H]1CCCN1C(=O)[C@@H]1CCCN1C(=O)OC(C)(C)C)c1ccccc1	none (no result: GAA850 FXN act, APJ agonist, CCR6 antagonist, APJ antag)
CC(NO)C(C)(C)NO (centres undefined)	CCR6 antagonist 58
Cc1cc(C)c(Nc2cc(S(=O)(=O)O)c(N)c3c2C(=O)c2ccccc2C3=O)c(C)c1	CXCR6 inh 39.2, CCR6 antagonist 54.4 (no result: APJ agonist, APJ antag)
COC(=O)Nc1ccc2c(c1)N(C(=O)CCCl)c1ccccc1S2	none (no result: APJ agonist, APJ antag)
CCOc1cc(/C=N/Nc2cc(C)nc(-n3nc(C)cc3C)n2)ccc1O	CXCR6 inh 110.1, CCR6 antagonist 116.4, EBI2 block 97.5, APJ antag 106.2
Cc1ccc(C)c(NC(=S)Nc2cccc3cnccc23)c1	none
Oc1cccc2ccc(/C=C/c3ccccc3Br)nc12	CCR6 antagonist 62.2
COC(CNC(=O)CCc1c(C)nc2c(c(C)nn2-c2ccc(C)cc2)c1C)OC	none
O=C(C#Cc1ccccc1)c1cccc([N+](=O)[O-])c1	CXCR6 inh 91, CCR6 antagonist 93
COc1cc(OC)cc(C(=O)Nc2nc(-c3ccccc3)c(-c3ccccc3)o2)c1	CCR6 antagonist 62
O=C(CSc1ccccc1F)NC(=O)NC1CCCC1	none (no result: APJ agonist, CCR6 antagonist, APJ antag)
CC(=O)N/N=c1\sc2ccccc2n1C	none
Brc1ccc(N/N=C(/N=Nc2nn[nH]n2)c2ccccc2)cc1	CCR6 antagonist 52
N#C/C(=C\c1ccc(O)cc1)c1nc2ccccc2o1	APJ antag 45
Cc1ccc(OCC(=O)NNC(=S)NC(=O)C2CCCCC2)c(C)c1	none
CC(Sc1ccccc1)C(=O)N/N=C/c1ccccc1 (centres undefined)	none
O=C1CC(=O)OC(c2ccc([N+](=O)[O-])cc2)O1	CXCR6 inh 50.0 (no result: APJ agonist, CCR6 antagonist, APJ antag)
CCOc1ccc(NC(=O)CN(C)S(=O)(=O)c2cccs2)cc1	CXCR6 inh 49
CCC(=O)c1ccc(N2CCN(C(=O)c3ccc(F)cc3)CC2)c(F)c1	none
Nc1c(Cl)cc2c(c1Oc1ccccc1)C(=O)c1ccccc1C2=O	CXCR6 inh 37.8
COc1ccccc1N=Nc1ccc(O)c2ncccc12	CCR6 antagonist 54
CC1(C)CCCN(C(=O)c2ccc3c(c2NCCO)C(=O)c2ccccc2C3=O)C1	EBI2 block 38.4
COc1ccc(/C=C/C(=O)c2ccc(C)c([N+](=O)[O-])c2)cc1O	none
COc1ccccc1NS(=O)(=O)c1ccc(Cl)c(NC(=O)c2sc3cc(Cl)ccc3c2Cl)c1	none
CC(C)Cc1nc2oc3c(NCCCN4CCOCC4)ncnc3c2c2c1CCC2	none
OCC1OC(Nc2ccccc2C=NO)C(O)C1O (centres undefined)	none (no result: APJ agonist, CCR6 antagonist, APJ antag)
COc1ccc(Cc2ccccc2C(=O)O)cc1	none (no result: APJ agonist, APJ antag)
CCc1nnc(NS(=O)(=O)c2ccc(NC(=O)c3cccc(OC)c3)cc2)s1	none
COC(=O)[C@H](CC(C)C)NC(=O)CC[C@H]1O[C@@H](n2ccc(=O)[nH]c2=O)[C@H](O)[C@@H]1O	none (no result: GAA850 FXN act, APJ agonist, CCR6 antagonist, APJ antag)
OC[C@@H]1CN(Cc2cccc(C(F)(F)F)c2)C[C@H](n2cnc3c(NCc4ccc(F)cc4)ncnc32)O1	none (no result: APJ agonist, CCR6 antagonist, APJ antag)
COc1ccccc1-c1cnc(C(O)c2ccc(CN3CCCCC3)cc2)[nH]1 (centres undefined)	none (no result: APJ agonist, CCR6 antagonist, APJ antag)
Cc1cccc(NC(=S)N2CCC(NC(=O)c3cccc(F)c3)CC2)c1	none
O=C(CNc1ccc(Cl)cc1)c1ccc(Br)cc1	CCR6 antagonist 61.9, APJ antag 82.7
CC(Oc1ccccc1)C(=O)N1CCC2(CC1)Oc1ccc(F)cc1C(=O)C21CC(c2cccnc2)=NO1 (centres undefined)	EBI2 block 42
COc1cc(NC(=O)CN(C)S(=O)(=O)c2cccs2)cc(OC)c1	none
O=C(NCCc1ccccc1)C1COc2ccccc2O1 (centres undefined)	none
N#Cc1ccc(-c2cccnc2)nc1SCC(=O)c1ccccc1	EBI2 block 40
N#Cc1cc([N+](=O)[O-])c(-n2nnc3ccccc32)c([N+](=O)[O-])c1	CXCR6 inh 74 (no result: CCR6 antagonist)
C[C@@H]1CN([C@@H](C)CO)C(=O)CCCn2nncc2CO[C@H]1CN(C)C(=O)c1ccc(N2CCN(C)CC2)cc1	none (no result: APJ agonist, CCR6 antagonist, APJ antag)
